Experimental data as given in ChEMBL document CHEMBL6114938, “Design, synthesis, and biological evaluation of pyrazole-ciprofloxacin hybrids as antibacterial and antibiofilm agents against Staphylococcus aureus” (RSC Med Chem, 2025).
≈ marks a conversion by molar mass, not a printed value. Calls of active or inactive are those of the source. The rule behind the calls is not given here.

What was measured:
[1] = Cytotoxicity against human HepG2 cells assessed as reduction in cell viability incubated for 48 hrs by MTT assay; type: toxicity, cell-based
How it was run: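 MTT viability assay in HepG2 cells seeded at 1000-4000 per well and allowed to adhere overnight. Compounds were tested at 1000-0.78 µg/mL for 48 h in fresh medium. MTT 0.5 mg/mL was added for 4 h at 37 °C, formazan was dissolved in DMSO, and absorbance was read at 570 nm.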

[2] = tested on: Staphylococcus aureus; assay: Antibacterial activity against Staphylococcus aureus ATCC 29213 assessed as inhibition of bacterial growth incubated for 18 to 24 hrs by two-fold serial dilution method; type: functional; details: time 18-24 hrs
How it was run: (§1)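 Broth microdilution in cation-adjusted Mueller Hinton broth with two-fold serial dilutions. Inoculum came from overnight cultures on Mueller Hinton agar, set to OD600 0.08-0.1 and diluted 100-fold, then added 1:1 to the compound wells. Plates were incubated at 37 °C for 18-24 h and read visually. MIC is the lowest concentration with no turbidity.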

[3] = tested on: Mycobacterium tuberculosis; assay: Antimycobacterial activity against Mycobacterium tuberculosis H37Ra ATCC 25177 assessed as inhibition of bacterial growth incubated for 10 days by liquid broth microdilution method; type: functional; details: H37Ra ATCC 25177, 240 h, time 10 day
How it was run: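 Log-phase H37Ra (OD₆₀₀ 0.4–0.6) was grown in 7H9 with D-pantothenic acid, amino acids, 0.2% glycerol, 0.05% Tween 80 and 10% ADS, then diluted to OD₆₀₀ 0.005 (1.0×10⁶ CFU/ml). Compounds were two-fold serially diluted in 7H9, and plates were incubated for 10 days at 37 °C in 5% CO₂. MIC was the lowest concentration without visible turbidity.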

[4] = tested on: Pseudomonas aeruginosa; assay: Antibacterial activity against Pseudomonas aeruginosa PAO1 ATCC 15692 assessed as inhibition of bacterial growth incubated for 18 to 24 hrs by two-fold serial dilution method; type: functional; details: time 18-24 hrs; how it was run: as §1
[5] = tested on: Staphylococcus aureus; assay: Potency index, ratio of ciprofloxacin MIC to test compound MIC for antibacterial activity against Staphylococcus aureus ATCC 29213; type: functional
[6] = tested on: Staphylococcus aureus; assay: Antibacterial activity against one-step ciprofloxacin resistant mutant of Staphylococcus aureus ATCC 29213 assessed as inhibition of bacterial growth by liquid broth microdilution assay; type: functional
How it was run: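 One-step ciprofloxacin-resistant mutants were raised by plating log-phase cells adjusted to 10¹⁰ CFU/ml on ciprofloxacin-containing Mueller-Hinton agar for 48 h at 37 °C, then passaging picked colonies on ciprofloxacin plates. Mutants with a more than eightfold rise in ciprofloxacin MIC were kept. MIC was read by broth microdilution: two-fold dilutions in cation-adjusted MHB, and inoculum of OD₆₀₀ 0.08–0.1 diluted hundredfold. Plates ran 18–24 h at 37 °C, and MIC was the lowest concentration with no visible turbidity.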

[7] = tested on: Staphylococcus aureus; assay: Antibiofilm activity against Staphylococcus aureus ATCC 29213 assessed as inhibition of biofilm formation incubated for 24 hrs by crystal violet staining based analysis; type: functional
How it was run: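 Biofilm formation assay with inoculum at OD600 0.015 from overnight culture. Twelve two-fold dilutions (128 to 0.06 µg/ml) were made in MHB with 2% sucrose in flat-bottom polystyrene wells and incubated at 37 °C for 24 h. Wells were washed with PBS pH 7.4, fixed with methanol, stained with 0.1% crystal violet, eluted with 95% ethanol and read at A595. MBIC50 is the lowest concentration giving ≥50% inhibition versus untreated culture.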

[8] = tested on: Staphylococcus aureus; assay: Bactericidal activity against Staphylococcus aureus ATCC 29213 assessed as log reduction in bacterial load at 4X to 8XMIC measured within 9 hrs by time-kill kinetics analysis; type: functional
How it was run: (§2)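 Time-kill: log-phase cultures at OD600 0.005 were exposed to 1×, 4× and 8× MIC at 37 °C. Viable counts (CFU/ml) were taken by plating 10-fold serial dilutions at 2, 4, 6, 8, 10 and 24 h. Curves plot log10 CFU/ml against time over 24 h.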

[9] = tested on: Staphylococcus aureus; assay: Antibacterial activity against methicillin-resistant Staphylococcus aureus assessed as inhibition of bacterial growth; type: functional
[10] = tested on: Mycobacterium tuberculosis; assay: Antimycobacterial activity against Mycobacterium tuberculosis H37Rv ATCC 27294 assessed as inhibition of bacterial growth incubated for 7 days by broth microdilution assay; type: functional; details: H37Rv ATCC 27294, 168 h, time 7 day
[11] = tested on: Escherichia coli; assay: Antibacterial activity against Escherichia coli ATCC 25922 assessed as inhibition of bacterial growth incubated for 18 hrs by twofold microdilution method; type: functional
[12] = tested on: Staphylococcus aureus; assay: Antibacterial activity against Staphylococcus aureus NCTC 4163 assessed as inhibition of bacterial growth incubated for 18 hrs by twofold microdilution method; type: functional
[13] = tested on: Staphylococcus aureus; assay: Antibacterial activity against Staphylococcus aureus ATCC 6538 assessed as inhibition of bacterial growth incubated for 18 hrs by twofold microdilution method; type: functional
[14] = tested on: Staphylococcus aureus; assay: Antibacterial activity against Staphylococcus aureus ATCC 29213 assessed as inhibition of bacterial growth incubated for 18 hrs by twofold microdilution method; type: functional
[15] = tested on: Staphylococcus aureus; assay: Antibacterial activity against Staphylococcus aureus ATCC 25923 assessed as inhibition of bacterial growth incubated for 18 hrs by twofold microdilution method; type: functional
[16] = tested on: Staphylococcus aureus; assay: Bactericidal activity against Staphylococcus aureus ATCC 29213 assessed as bacterial killing at 8XMIC measured within 6 hrs by time-kill kinetics analysis; type: functional, organism-based; how it was run: as §2
[17] = tested on: Staphylococcus aureus; assay: Ratio of MIC for antibacterial activity against Staphylococcus aureus ATCC 29213 to MBIC50 for antibiofilm activity against Staphylococcus aureus ATCC 29213; type: functional
[18] = tested on: Staphylococcus aureus; assay: Bactericidal activity against Staphylococcus aureus ATCC 29213 assessed as log reduction in bacterial load at 1XMIC measured within 9 hrs by time-kill kinetics analysis; type: functional; how it was run: as §2
[19] = molecular target: DNA gyrase (Escherichia coli) (UniProt P0AES6+P0AES4); assay: Inhibition of Escherichia coli DNA gyrase assessed as reduction in supercoiled state of plasmid using pUC19 plasmid DNA as substrate at 8XMIC incubated for 90 mins by gel electrophoresis analysis; type: protein-complex assay
[20] = tested on: Staphylococcus aureus; assay: Potency index, ratio of ciprofloxacin MBIC50 to test compound MBIC50 for antibiofilm activity against Staphylococcus aureus ATCC 29213; type: functional
[21] = tested on: Staphylococcus aureus; assay: Bactericidal activity against Staphylococcus aureus ATCC 29213 assessed as log reduction in bacterial load at 4X to 8XMIC measured within 3 hrs by time-kill kinetics analysis; type: functional; how it was run: as §2

Compound | MIC [2] [µg/mL] | MIC [3] [µg/mL] | MIC [4] [µg/mL] | further results
CC/C(=C(\c1ccccc1)c1ccc(OCCN(C)C)cc1)c1ccccc1 [TAMOXIFEN] |  |  |  | CC50 at 48 h [1]: 3.7 µg/mL (≈ 9.95 µM)
O=C(CN1CCN(c2cc3c(cc2F)c(=O)c(C(=O)O)cn3C2CC2)CC1)Nc1ccc(-n2ccc(-c3ccc(Br)cc3)n2)cc1 | 32 (≈ 46.7 µM) | 16 (≈ 23.3 µM) | 128 (≈ 187 µM) | 
O=C(CN1CCN(c2cc3c(cc2F)c(=O)c(C(=O)O)cn3C2CC2)CC1)Nc1ccc(-n2ccc(-c3ccc(F)cc3)n2)cc1 | 0.125 (≈ 0.2 µM) | 1 (≈ 1.6 µM) | 32 (≈ 51.2 µM) | Ratio [5]: 2; MIC [6]: 8 µg/mL (≈ 12.8 µM); CC50 at 48 h [1]: > 1000 µg/mL; MBIC50 [7]: 2.7 µg/mL
COc1ccc(-c2ccn(-c3ccc(NC(=O)CN4CCN(c5cc6c(cc5F)c(=O)c(C(=O)O)cn6C5CC5)CC4)cc3)n2)cc1OC | 0.125 (≈ 0.187 µM) | 16 (≈ 24 µM) | 128 (≈ 192 µM) | Ratio [5]: 2; MIC [6]: 0.25 µg/mL (≈ 0.375 µM); Activity [8]: >=3 log10CFU/ml; CC50 at 48 h [1]: ≥ 592 µg/mL; MBIC50 [7]: 0.3 µg/mL
COc1cc(OC)c(-c2cc(-c3cn(-c4ccccc4)nc3-c3ccccc3)[nH]c(=N)n2)cc1OC |  |  |  | MIC [9]: 521 µM
COc1cc(-c2ccn(-c3ccc(NC(=O)CN4CCN(c5cc6c(cc5F)c(=O)c(C(=O)O)cn6C5CC5)CC4)cc3)n2)cc(OC)c1OC | 0.125 (≈ 0.179 µM) | 0.5 (≈ 0.718 µM) | 32 (≈ 45.9 µM) | Ratio [5]: 2; MIC [6]: 1 µg/mL (≈ 1.44 µM); CC50 at 48 h [1]: > 1000 µg/mL; MBIC50 [7]: 0.52 µg/mL
O=C(CN1CCN(c2cc3c(cc2F)c(=O)c(C(=O)O)cn3C2CC2)CC1)Nc1ccc(-n2ccc(-c3ccc4c(c3)OCO4)n2)cc1 | 0.5 (≈ 0.768 µM) | 32 (≈ 49.2 µM) | 64 (≈ 98.4 µM) | MIC [6]: 32 µg/mL (≈ 49.2 µM); CC50 at 48 h [1]: > 1000 µg/mL; MBIC50 [7]: 1.84 µg/mL
Cc1ccc(-c2ccn(-c3ccc(NC(=O)CN4CCN(c5cc6c(cc5F)c(=O)c(C(=O)O)cn6C5CC5)CC4)cc3)n2)cc1 | 8 (≈ 12.9 µM) | 32 (≈ 51.6 µM) | 128 (≈ 206 µM) | 
O=C(CN1CCN(c2cc3c(cc2F)c(=O)c(C(=O)O)cn3C2CC2)CC1)Nc1ccc(-n2ccc(-c3cc4ccccc4o3)n2)cc1 | 1 (≈ 1.55 µM) | 2 (≈ 3.09 µM) | 32 (≈ 49.5 µM) | 
O=C(CN1CCN(c2cc3c(cc2F)c(=O)c(C(=O)O)cn3C2CC2)CC1)Nc1ccc(-n2ccc(-c3ccc(Cl)cc3Cl)n2)cc1 | 16 (≈ 23.7 µM) | 64 (≈ 94.7 µM) | > 128 | 
COc1cccc(-c2ccn(-c3ccc(NC(=O)CN4CCN(c5cc6c(cc5F)c(=O)c(C(=O)O)cn6C5CC5)CC4)cc3)n2)c1 | 1 (≈ 1.57 µM) | 4 (≈ 6.28 µM) | 32 (≈ 50.3 µM) | 
COc1ccc(-c2ccn(-c3ccc(NC(=O)CN4CCN(c5cc6c(cc5F)c(=O)c(C(=O)O)cn6C5CC5)CC4)cc3)n2)cc1 | 4 (≈ 6.28 µM) | 8 (≈ 12.6 µM) | 32 (≈ 50.3 µM) | 
O=C(CN1CCN(c2cc3c(cc2F)c(=O)c(C(=O)O)cn3C2CC2)CC1)Nc1ccc(-n2ccc(-c3ccccc3Cl)n2)cc1 | 1 (≈ 1.56 µM) | 4 (≈ 6.24 µM) | 16 (≈ 25 µM) | 
O=C(O)c1ccc(-c2nn(-c3ccc(C(F)(F)F)cc3)cc2CNc2ccc(Br)c(C(F)(F)F)c2)cc1 |  |  |  | MIC [9]: < 1 µg/mL
O=C(Nc1ccc(-n2ccc(-c3cc4ccccc4o3)n2)cc1)c1cc([N+](=O)[O-])cc([N+](=O)[O-])c1 |  |  |  | MIC [10]: 0.03 µg/mL (≈ 0.0639 µM)
O=C(CN1CCN(c2cc3c(cc2F)c(=O)c(C(=O)O)cn3C2CC2)CC1)Nc1ccc(-n2ccc(-c3ccc4ccccc4c3)n2)cc1 | 1 (≈ 1.52 µM) | 1 (≈ 1.52 µM) | 2 (≈ 3.05 µM) | 
O=C(O)c1cn(C2CC2)c2cc(N3CCN(C(=O)CCl)CC3)c(F)cc2c1=O |  |  |  | MIC [11]: 0.1 µg/mL (≈ 0.245 µM); MIC [12]: 0.1 µg/mL (≈ 0.245 µM); MIC [13]: 0.1 µg/mL (≈ 0.245 µM); MIC [14]: 0.1 µg/mL (≈ 0.245 µM); MIC [15]: 0.1 µg/mL (≈ 0.245 µM)
O=C(CN1CCN(c2cc3c(cc2F)c(=O)c(C(=O)O)cn3C2CC2)CC1)Nc1ccc(-n2ccc(-c3cccc(Cl)c3)n2)cc1 | 8 (≈ 12.5 µM) | 8 (≈ 12.5 µM) | 64 (≈ 99.8 µM) | 
O=C(CN1CCN(c2cc3c(cc2F)c(=O)c(C(=O)O)cn3C2CC2)CC1)Nc1ccc(-n2ccc(-c3ccc(Cl)cc3)n2)cc1 | 1 (≈ 1.56 µM) | 64 (≈ 99.8 µM) | 128 (≈ 200 µM) | 
NNC(=O)c1ccncc1 [ISONIAZID] |  | 0.034 (≈ 0.248 µM) |  | 
O=C(CN1CCN(c2cc3c(cc2F)c(=O)c(C(=O)O)cn3C2CC2)CC1)Nc1ccc(-n2ccc(-c3ccccc3)n2)cc1 | 0.125 (≈ 0.206 µM) | 0.5 (≈ 0.824 µM) | 8 (≈ 13.2 µM) | Ratio [5]: 2; MIC [6]: 0.5 µg/mL (≈ 0.824 µM); Activity [16]: Active; CC50 at 48 h [1]: > 1000 µg/mL; MBIC50 [7]: 0.27 µg/mL
Cc1cc(-c2ccn(-c3ccc(NC(=O)CN4CCN(c5cc6c(cc5F)c(=O)c(C(=O)O)cn6C5CC5)CC4)cc3)n2)ccc1F | 16 (≈ 25.1 µM) | 4 (≈ 6.26 µM) | 128 (≈ 200 µM) | 
O=C(O)c1cn(C2CC2)c2cc(N3CCNCC3)c(F)cc2c1=O [CIPROFLOXACIN] | 0.25 (≈ 0.754 µM) |  | 0.06 (≈ 0.181 µM) | MIC [6]: 2 µg/mL (≈ 6.04 µM); MBIC50 [7]: 1.06 µg/mL
COc1ccccc1-c1ccn(-c2ccc(NC(=O)CN3CCN(c4cc5c(cc4F)c(=O)c(C(=O)O)cn5C4CC4)CC3)cc2)n1 | 0.125 (≈ 0.196 µM) | 4 (≈ 6.28 µM) | 64 (≈ 101 µM) | Ratio [17]: 6; Activity [18]: >=3 log10CFU/ml; inhibition [19]: Active; Ratio [5]: 2; Ratio [20]: 50; MIC [6]: 0.125 µg/mL (≈ 0.196 µM); CC50 at 48 h [1]: > 1000 µg/mL; Activity [21]: >=3 log10CFU/ml; MBIC50 [7]: 0.02 µg/mL
